Results as given in ChEMBL document CHEMBL4665656, “Toxicity, bioactivity, release of HS in vivo and pharmaco-kinetics of HS-donors with thiophosphamide structure” (Eur J Med Chem, 2019).
Activity calls are given as the source filed them. The rule behind the calls is not given here.

How the values were obtained:
[1] = Solubility of compound in water; format: physicochemical; details: buffer
[2] = Kinetic Solubility of compound; format: physicochemical
[3] = Retention time of compound in PBS by LC-MS analysis; format: physicochemical; details: buffer
Procedure, shortened: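 Compound incubated in PBS pH 7.4 or in serum, sampled every 12 h over 36 h, and analysed by LC-MS for parent and product peaks.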

[4] = Induction of H2S generation assessed as Cmax Induction of H2S generation assessed as Cmax at 150 uM incubated at 37 degC and pH 8 by fluorescence spectrophotometry; format: functional
Procedure, shortened: (§1)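 Donor at 150 µM final, mixed with 200 µM sulfonyl-azide fluorescent probe in buffer/acetonitrile (1:9) at set pH. Cuvette held in a water bath at 22 °C or 37 °C, with fluorescence read three times at intervals. H2S was quantified from a Na2S standard curve (0–200 µM, probe 200 µM).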

[5] = Induction of H2S generation assessed as Cmax at 150 uM incubated at 22 degC and pH 7.4 by fluorescence spectrophotometry; format: functional; procedure, shortened: as §1
[6] = Induction of H2S generation assessed as Cmax at 150 uM incubated at 22 degC and pH 8 by fluorescence spectrophotometry; format: functional; procedure, shortened: as §1
[7] = Induction of H2S generation assessed as Cmax at 150 uM incubated at 22 degC and pH 1.2 by fluorescence spectrophotometry; format: functional; procedure, shortened: as §1
[8] = Drug metabolism in Wistar rat heart homogenate assessed as metabolite formation incubated for 36 hrs by LC-MS; format: ADME, tissue-based; details: tissue homogenate
[9] = Drug metabolism in Wistar rat kidney homogenate assessed as metabolite formation incubated for 36 hrs by LC-MS; format: ADME, tissue-based; details: tissue homogenate
[10] = system: HeLa; experiment: Cytotoxicity in human HeLa cells assessed as growth inhibition incubated for 24 hrs by MTT assay; format: functional, cell-based
Procedure, shortened: (§2)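 Cells were grown in RPMI 1640 with 10% FBS at 37 °C and 10% CO2, seeded at 6×10^3 cells/well. Exposure was 24 h, with viability by MTT, in triplicate cultures. IC50 was reported as mean ± SD.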

[11] = system: HepG2; experiment: Cytotoxicity in human HePG2 cells assessed as growth inhibition incubated for 24 hrs by MTT assay; format: functional, cell-based; details: HepG2, 24 h; procedure, shortened: as §2
[12] = system: MCF7; experiment: Cytotoxicity in human MCF-7 cells assessed as growth inhibition incubated for 24 hrs by MTT assay; format: functional, cell-based; details: MCF7, 24 h; procedure, shortened: as §2
[13] = system: WI-38; experiment: Cytotoxicity in human W138 cells assessed as growth inhibition incubated for 24 hrs by MTT assay; format: cell-based; details: WI-38, 24 h; procedure, shortened: as §2
[14] = Toxicity in zebrafish embryos assessed as embryo malformation rate at 1 to 20 uM measured after 96 hpf relative to control; parameters: species or system Danio rerio; details: in vivo
[15] = system: H9c2; experiment: Cardioprotective activity against H2O2- induced toxicity in rat H9c2 cells assessed as increase in survival rate at 50 uM incubated for 8 hrs co-treated with 400 uM H2O2 measured after 24 hrs by MTT assay relative to control; format: functional
Procedure, shortened: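 H9c2 cardiomyocytes injured with H2O2 (50, 200 or 400 µM) for 8 h together with compound (10–100 µM). Survival rate measured against the H2O2 model group. Six independent experiments, mean ± sd.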

[16] = Toxicity in zebra fish assessed as survival rate at 0.5 uM measured after 120 hpf by microscopic analysis; parameters: species or system Danio rerio; details: zebrafish
Procedure, shortened: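 Wild-type AB zebrafish embryos were checked at 4 hpf, and normally developed ones were used. There were 100 embryos per group, split into three replicates, one per well in 200 µL solution under sealing film. Mortality was recorded at 24–168 hpf. Vehicle control was DMF diluted 1:1000. Values are mean ±SD of three independent experiments.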

[17] = system: RAW264.7; experiment: Anti-inflammatory activity in mouse RAW264.7 cells assessed as inhibition of LPS-induced NO production preincubated for 4 hr followed by LPS addition and measured after 24 hrs relative to control; format: functional, cell-based; details: dose 100.0 µM, time 28.0 hrs
Procedure, shortened: (§3)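 RAW264.7 cells exposed to LPS 1 µg/mL with compound (20 and 100 µM) for 24 h. Nitrite in medium measured by Griess reagent, […], against a sodium nitrite standard curve (0–100 µM). Four parallel groups, mean ± SD.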

[18] = Cytotoxicity against rat H9C2 cells assessed as cell viability at 100 uM measured after 24 hrs by MTT assay; format: cell-based; details: read-out: Activity
[19] = Induction of H2S generation assessed as half life at 150 uM incubated at 22 degC and pH 1.2 by fluorescence spectrophotometry; format: functional; procedure, shortened: as §1
[20] = Induction of H2S generation assessed as half life at 150 uM incubated at 22 degC and pH 5 by fluorescence spectrophotometry; format: functional; procedure, shortened: as §1
[21] = Induction of H2S generation assessed as half life at 150 uM incubated at 22 degC and pH 8 by fluorescence spectrophotometry; format: functional; procedure, shortened: as §1
[22] = Induction of H2S generation assessed as half life at 150 uM incubated at 37 degC and pH 5 by fluorescence spectrophotometry; format: functional; procedure, shortened: as §1
[23] = Induction of H2S generation assessed as half life at 150 uM incubated at 37 degC and pH 7.4 by fluorescence spectrophotometry; format: functional; procedure, shortened: as §1
[24] = system: RAW264.7; experiment: Anti-inflammatory activity in mouse RAW264.7 cells assessed as inhibition of LPS-induced NO production at 100 uM preincubated for 4 hr followed by LPS addition and measured after 24 hrs relative to control; format: functional; procedure, shortened: as §3
[25] = system: RAW264.7; experiment: Anti-inflammatory activity in mouse RAW264.7 cells assessed as inhibition of LPS-induced IL-10 production at 20 uM preincubated for 4 hr followed by LPS addition and measured after 24 hrs; format: functional, cell-based
Procedure, shortened: (§4)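 RAW264.7 cells given LPS 1 µg/mL with compound for 24 h, then lysed in RIPA and centrifuged. Protein was set to 0.1 mg/mL by BCA and mouse cytokine levels measured by sandwich ELISA kit. Four parallel groups, mean ± SD.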

[26] = system: RAW264.7; experiment: Anti-inflammatory activity in mouse RAW264.7 cells assessed as inhibition of LPS-induced TNFalpha production at 20 uM preincubated for 4 hr followed by LPS addition and measured after 24 hrs relative to control; format: functional, cell-based; procedure, shortened: as §4
[27] = system: H9c2; experiment: Cardioprotective activity against H2O2- induced toxicity in rat H9c2 cells assessed as decrease in MDA level at 10 to 100 uM pretreated with H202 for 8 hrs followed by compound addition measured after 24 hrs; format: functional, cell-based; details: dose microM 10-100, time 8.0 hrs
[28] = system: H9c2; experiment: Cytoprotective activity against H2O2-induced toxicity in rat H9c2 cells assessed as increase in SOD level at 10 to 100 uM pretreated with H202 for 8 hrs followed by compound addition measured after 24 hrs; format: functional, cell-based; details: dose microM 10-100, time 8.0 hrs
[29] = Toxicity in zebrafish embryos assessed as embryo malformation rate at 20 uM measured after 96 hpf relative to control; parameters: species or system Danio rerio; details: in vivo

SMILES | Cmax [4] [µM] | Cmax [5] [µM] | Cmax [6] [µM] | Cmax [7] [µM] | IC50 [10] [µM] | IC50 [11] [µM] | IC50 [12] [µM] | IC50 [13] [µM] | Activity [16] | Activity [17] | viability at 24 h, 100 µM [18] [%] | T1/2 [19] [min] | T1/2 [20] [min] | T1/2 [21] [min] | T1/2 [22] [min] | T1/2 [23] [min] | other results
S=P1(c2ccccc2)NCCCO1 (stereo not given) | 35.1 | 25.1 | 25.6 | 25 | 826 | 629 | 752 | 720 | Non-Toxic | Dose-dependent effect | > 90 | 35 | 34.1 | 35.1 | 36.6 | 35.7 | solubility [1]: Insoluble; Kinetic_solubility [2]: Soluble; Retention_time [3]: 9.649 min; Drug metabolism [8]: Metabolite_Detected; Drug metabolism [9]: Metabolite_Detected; Activity [14]: 2%; Activity [15]: 5.1%
O=C([O-])[C@H](Cc1cc2ccccc2[nH]1)NP([O-])(=S)c1ccccc1.[Li+].[Li+] (stereo not given in full) | 124 | 117 | 118 | 118 | 712 | 315 | 838 | 724 | Non-Toxic | Dose-dependent effect | > 90 | 2.97 | 3.53 | 8.54 | 2.9 | 3.07 | inhibition at 100 µM [24]: 50%; Activity [25]: Active; Activity [26]: Active; Activity [27]: Active; Activity [28]: Active; Activity [29]: 5%
